Assay results from ChEMBL document CHEMBL1926538, “3,5-Disubstituted-thiazolidine-2,4-dione analogs as anticancer agents: design, synthesis and biological characterization” (Eur J Med Chem, 2012).
Activity calls are given as the source filed them. The rule behind the calls is not given here.

Tests used:
[1] = test system: U-937; assay: Growth inhibition of human U937 cells after 24 hrs by MTS assay; format: functional, cell-based; settings: U-937, 24 h
Procedure, shortened: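 Cells in RPMI 1640 with 10% heat-inactivated FBS, seeded 2 × 10⁴ cells/well and exposed 24 h. MTS reagent added, then 1 h further incubation at 37 °C, 5% CO₂. Formazan absorbance read at 490 nm. Viability expressed as percentage of untreated controls.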

[2] = test system: U-937; assay: Growth inhibition of human U937 cells at 320 uM after 72 hrs by MTS assay; format: functional, cell-based
Procedure, shortened: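 U937 cells exposed 72 h, with or without AICA 320 µM, then MTS added. Absorbance read at 490 nm, expressed as percentage of untreated controls. Data are mean percentage viability, n = 6, error bars SEM.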

[3] = target: RAF proto-oncogene serine/threonine-protein kinase (Homo sapiens) (UniProt P04049); assay: Inhibition of raf-mediated ERK phosphorylation in human U937 cells at 0.3 to 30 uM after 1 hr by Western blot analysis; format: cell-based; settings: U-937
Procedure, shortened: (§1)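 Cells in RPMI 1640 with 10% heat-inactivated FBS, 37 °C, 5% CO2; treated in growing medium (DU145 24 h; U937 1 h at 5 × 10⁵/mL). Lysed by sonication in SDS sample buffer with protease inhibitors plus 1 mM orthovanadate and pyrophosphate, boiled 5 min. Blots blocked in 5% milk, primary antibodies 1:1000 overnight at 4 °C, HRP secondary 1:2000, chemiluminescence; α-tubulin loading control.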

[4] = test system: U-937; assay: Inhibition of PI3K-mediated Akt phosphorylation in human U937 cells at 0.3 to 30 uM after 1 hr by Western blot analysis; format: cell-based
[5] = target: RAF proto-oncogene serine/threonine-protein kinase (Homo sapiens) (UniProt P04049); assay: Inhibition of raf-mediated MEK phosphorylation in human U937 cells at 0.3 to 30 uM after 1 hr by Western blot analysis; format: cell-based; settings: U-937; procedure, shortened: as §1
[6] = test system: U-937; assay: Cell cycle arrest in human U937 cells assessed as accumulation at G2/M-phase after 24 hrs by propidium iodide staining-based flow cytometric analysis in presence of MEK inhibitor PD184352; format: functional
Procedure, shortened: (§2)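 Cells cultured in RPMI 1640 with 10% FBS and treated 24 h at the indicated concentrations. Stained with propidium iodide for 4 h at 4 °C in the dark. Flow cytometry gave the percentage of cells in G₀/G₁, S, G₂/M and sub-G₁ phases.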

[7] = test system: U-937; assay: Cell cycle arrest in human U937 cells assessed as decrease in S-phase population after 24 hrs by propidium iodide staining-based flow cytometric analysis in presence of MEK inhibitor PD184352; format: functional; procedure, shortened: as §2

Chain of RAF proto-oncogene serine/threonine-protein kinase (Homo sapiens) (P04049 whole entry): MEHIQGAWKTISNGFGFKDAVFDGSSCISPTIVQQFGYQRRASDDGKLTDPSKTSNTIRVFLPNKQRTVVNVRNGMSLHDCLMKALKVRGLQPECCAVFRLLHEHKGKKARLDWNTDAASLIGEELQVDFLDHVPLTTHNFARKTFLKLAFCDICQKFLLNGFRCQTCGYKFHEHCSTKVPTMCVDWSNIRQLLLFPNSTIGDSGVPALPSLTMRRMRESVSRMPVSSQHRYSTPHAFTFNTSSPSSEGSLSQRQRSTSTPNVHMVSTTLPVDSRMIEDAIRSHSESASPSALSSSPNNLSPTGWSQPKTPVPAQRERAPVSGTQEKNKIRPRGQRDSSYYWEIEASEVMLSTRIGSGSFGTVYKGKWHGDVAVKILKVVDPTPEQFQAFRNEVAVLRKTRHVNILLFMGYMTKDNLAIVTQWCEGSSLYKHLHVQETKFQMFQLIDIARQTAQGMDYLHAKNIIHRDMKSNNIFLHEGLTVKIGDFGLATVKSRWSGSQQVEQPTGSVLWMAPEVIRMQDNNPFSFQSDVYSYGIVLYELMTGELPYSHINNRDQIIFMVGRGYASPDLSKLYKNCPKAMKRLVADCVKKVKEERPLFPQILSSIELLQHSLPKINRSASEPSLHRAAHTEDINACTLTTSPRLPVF

IC50 [1] [µM]	Compound	other results
> 30	O=C(O)CN1C(=O)S/C(=C\CCc2ccccc2)C1=O	–
> 30	CC/C=C1\SC(=O)N(CCN)C1=O	–
11.3	O=C1S/C(=C\CCc2ccccc2)C(=O)N1CCO	–
> 30	NCCN1C(=O)c2ccc(Cc3ccccc3)cc2C1=O	–
9.4	COc1ccc(CC/C=C2\SC(=O)N(CCN)C2=O)cc1	–
> 30	O=C1S/C(=C\CCc2ccccc2)C(=O)N1CCN1CCOCC1	–
10.4	NCCN1C(=O)S/C(=C\CCc2ccccc2)C1=O	inhibition [3]: inactive; inhibition [4]: inactive; inhibition [5]: inactive
> 30	NCCN1C(=O)SC(CCCc2ccccc2)C1=O (racemic)	inhibition [3]: inactive; inhibition [4]: inactive; inhibition [5]: inactive
27.7	NCCN1C(=O)S/C(=C\CCc2ccc3[nH]ccc3c2)C1=O	–

More lines, now with the values behind:

Compound	IC50 [1] [µM]	other results
NCCN1C(=O)S/C(=C\CCc2c[nH]c3ccccc23)C1=O	29.5	–
CCOc1ccccc1CC/C=C1\SC(=O)N(CCN)C1=O	11.3	–
NCCN1C(=O)S/C(=C\CCc2ccc(Cl)cc2)C1=O	21.2	–
NCCN1C(=O)S/C(=C\CCc2cccc([N+](=O)[O-])c2)C1=O	24.4	–
CCOc1cccc(CC/C=C2\SC(=O)N(CCN)C2=O)c1	10	–
NCCN1C(=O)S/C(=C\CCC2CC2)C1=O	14.1	–
NC(=O)c1[nH]cnc1N	–	growth inhibition (GI) [2]: inactive
O=C(NOCC1CC1)c1ccc(F)c(F)c1Nc1ccc(I)cc1Cl	–	Activity [6]: Active; Activity [7]: Active
CS(=O)(=O)Nc1ccc(CC/C=C2\SC(=O)N(CCN)C2=O)cc1	> 30	–
NCCN1C(=O)S/C(=C\CCc2ccc([N+](=O)[O-])cc2)C1=O	> 30	–
CCOc1ccc(CC/C=C2\SC(=O)N(CCN)C2=O)cc1	9.6	–
NCCN1C(=O)S/C(=C\CCc2ccc(S(N)(=O)=O)cc2)C1=O	> 30	–
NCCN1C(=O)S/C(=C\CCc2cccnc2)C1=O	> 30	–
